Measurements published in ChEMBL document CHEMBL3244145, “Synthesis and quantitative structure--activity relationships of some antibacterial 3-formylrifamycin SV N-(4-substituted phenyl)piperazinoacethydrazones” (J Med Chem, 1978).
Values after ≈ are worked out from the molar mass of the structure shown. Active and inactive are the calls of the source. No cut-off for these calls is given here.

Legend:
[1] = test system: Bacillus subtilis; assay: Antimicrobial activity against Bacillus subtilis 104 by serial dilution method; format: functional; conditions: for MIC: Bacillus subtilis, 104
[2] = test system: Staphylococcus aureus; assay: Antimicrobial activity against Staphylococcus aureus 11 by serial dilution method; format: functional; conditions: for MIC: Staphylococcus aureus, 11
[3] = test system: Clostridium perfringens; assay: Antimicrobial activity against Clostridium perfringens 2 by serial dilution method; format: functional; conditions: for MIC: Clostridium perfringens, 2
Method in brief: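 Broth MICs were determined by serial dilution of the hydrazones, run in triplicate. Where results differed, the standard deviation of the three determinations is reported.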

[4] = test system: Mycolicibacterium phlei; assay: Antimicrobial activity against Mycobacterium phlei 111 by serial dilution method; format: functional; conditions: for MIC: Mycolicibacterium phlei, 111
[5] = test system: Mycobacterium tuberculosis; assay: Antimicrobial activity against Mycobacterium tuberculosis H37Rv by agar dilution method; format: functional; conditions: for MIC: Mycobacterium tuberculosis, H37Rv
Method in brief: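 Agar dilution: the hydrazone is dissolved in warm Middlebrook agar and serially diluted into two quadrants of a quartered dish, with two drug-free quadrants. After cooling, 0.1 mL of M. tuberculosis suspension (McFarland no. 1, set spectrophotometrically) is inoculated. Plates are incubated 14 days at 37 °C under 5% CO2 and scored for colonies. Run in duplicate.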

[6] = test system: Vaccinia virus; assay: Antiviral activity against Vaccinia virus infected in L929 cells assessed as reduction in plaque formation after 3 to 4 days by crystal violet staining method; format: functional, organism-based; conditions: Orthopoxvirus vaccinia
[7] = test system: L929; assay: Cytotoxicity against mouse L929 cells by microscopic analysis; format: cell-based

Structure (SMILES)	log(1/C) [1]	MIC [1] [µg/mL]	log(1/C) [2]	MIC [2] [µg/mL]	log(1/C) [3]	MIC [3] [µg/mL]	log(1/C) [4]	MIC [4] [µg/mL]	log(1/C) [5]	MIC [5] [µg/mL]	Activity [6]	Activity [7]
CO[C@H]1/C=C/O[C@@]2(C)Oc3c(C)c(O)c4c(O)c(c(/C=N/NC(=O)CN5CCN(c6ccc(C#N)cc6)CC5)c(O)c4c3C2=O)NC(=O)/C(C)=C\C=C\[C@H](C)[C@H](O)[C@@H](C)[C@@H](O)[C@@H](C)[C@H](OC(C)=O)[C@@H]1C	4.77	16.3 (≈ 16.9 µM)	7.07	0.082 (≈ 0.0848 µM)	8.14	0.007 (≈ 0.00724 µM)	4.65	21.5 (≈ 22.2 µM)	4.72	18.6 (≈ 19.2 µM)	inactive	Toxic
CO[C@H]1/C=C/O[C@@]2(C)Oc3c(C)c(O)c4c(O)c(c(/C=N/NC(=O)CN5CCN(c6ccc(C(C)(C)C)cc6)CC5)c(O)c4c3C2=O)NC(=O)/C(C)=C\C=C\[C@H](C)[C@H](O)[C@@H](C)[C@@H](O)[C@@H](C)[C@H](OC(C)=O)[C@@H]1C	5.32	4.8 (≈ 4.81 µM)	7.49	0.033 (≈ 0.0331 µM)	8.7	0.002 (≈ 0.002 µM)	5.44	3.63 (≈ 3.64 µM)	5.12	7.5 (≈ 7.51 µM)	inactive	Toxic
CO[C@H]1/C=C/O[C@@]2(C)Oc3c(C)c(O)c4c(O)c(c(/C=N/N5CCN(C)CC5)c(O)c4c3C2=O)NC(=O)/C(C)=C\C=C\[C@H](C)[C@H](O)[C@@H](C)[C@@H](O)[C@@H](C)[C@H](OC(C)=O)[C@@H]1C [RIFAMPIN]	6.59	0.21 (≈ 0.255 µM)	> 8.07	< 0.007	8.44	0.003 (≈ 0.00365 µM)	6.48	0.27 (≈ 0.328 µM)	5.91	1 (≈ 1.22 µM)	–	–
CO[C@H]1/C=C/O[C@@]2(C)Oc3c(C)c(O)c4c(O)c(c(/C=N/NC(=O)CN5CCN(c6ccc(Oc7ccccc7)cc6)CC5)c(O)c4c3C2=O)NC(=O)/C(C)=C\C=C\[C@H](C)[C@H](O)[C@@H](C)[C@@H](O)[C@@H](C)[C@H](OC(C)=O)[C@@H]1C	5.32	5 (≈ 4.83 µM)	7.74	0.019 (≈ 0.0184 µM)	8.11	0.008 (≈ 0.00774 µM)	5.24	6 (≈ 5.8 µM)	4.84	15 (≈ 14.5 µM)	inactive	Toxic
CO[C@H]1/C=C/O[C@@]2(C)Oc3c(C)c(O)c4c(O)c(c(/C=N/NC(=O)CN5CCN(c6ccc(Cl)cc6)CC5)c(O)c4c3C2=O)NC(=O)/C(C)=C\C=C\[C@H](C)[C@H](O)[C@@H](C)[C@@H](O)[C@@H](C)[C@H](OC(C)=O)[C@@H]1C	5.31	4.8 (≈ 4.92 µM)	7.43	0.036 (≈ 0.0369 µM)	8.21	0.006 (≈ 0.00614 µM)	5.19	6.38 (≈ 6.53 µM)	4.91	12 (≈ 12.3 µM)	inactive	Toxic
CO[C@H]1/C=C/O[C@@]2(C)Oc3c(C)c(O)c4c(O)c(c(/C=N/NC(=O)CN5CCN(c6ccc(Br)cc6)CC5)c(O)c4c3C2=O)NC(=O)/C(C)=C\C=C\[C@H](C)[C@H](O)[C@@H](C)[C@@H](O)[C@@H](C)[C@H](OC(C)=O)[C@@H]1C	5.31	5 (≈ 4.9 µM)	7.46	0.035 (≈ 0.0343 µM)	8.23	0.006 (≈ 0.00588 µM)	5.22	6.13 (≈ 6 µM)	5.08	8.4 (≈ 8.23 µM)	inactive	Toxic
CCc1ccc(N2CCN(CC(=O)N/N=C/c3c4c(O)c5c(O)c(C)c6c(c5c3O)C(=O)[C@@](C)(O/C=C/[C@H](OC)[C@@H](C)[C@@H](OC(C)=O)[C@H](C)[C@H](O)[C@H](C)[C@@H](O)[C@@H](C)/C=C/C=C(/C)C(=O)N4)O6)CC2)cc1	5.25	5.5 (≈ 5.67 µM)	7.57	0.026 (≈ 0.0268 µM)	8.51	0.003 (≈ 0.00309 µM)	5.16	6.75 (≈ 6.96 µM)	4.72	18.6 (≈ 19.2 µM)	inactive	Toxic
CO[C@H]1/C=C/O[C@@]2(C)Oc3c(C)c(O)c4c(O)c(c(/C=N/NC(=O)CN5CCN(c6ccc(C)cc6)CC5)c(O)c4c3C2=O)NC(=O)/C(C)=C\C=C\[C@H](C)[C@H](O)[C@@H](C)[C@@H](O)[C@@H](C)[C@H](OC(C)=O)[C@@H]1C	5.27	5.1 (≈ 5.33 µM)	7.4	0.038 (≈ 0.0397 µM)	8.14	0.007 (≈ 0.00732 µM)	5.14	7 (≈ 7.32 µM)	4.96	10.5 (≈ 11 µM)	inactive	Toxic
CO[C@H]1/C=C/O[C@@]2(C)Oc3c(C)c(O)c4c(O)c(c(/C=N/NC(=O)CN5CCN(c6ccc(C(F)(F)F)cc6)CC5)c(O)c4c3C2=O)NC(=O)/C(C)=C\C=C\[C@H](C)[C@H](O)[C@@H](C)[C@@H](O)[C@@H](C)[C@H](OC(C)=O)[C@@H]1C	5.01	9.8 (≈ 9.7 µM)	7.62	0.024 (≈ 0.0238 µM)	8.7	0.002 (≈ 0.00198 µM)	5.14	7.38 (≈ 7.31 µM)	4.75	18 (≈ 17.8 µM)	inactive	Toxic
CO[C@H]1/C=C/O[C@@]2(C)Oc3c(C)c(O)c4c(O)c(c(/C=N/NC(=O)CN5CCN(c6ccccc6)CC5)c(O)c4c3C2=O)NC(=O)/C(C)=C\C=C\[C@H](C)[C@H](O)[C@@H](C)[C@@H](O)[C@@H](C)[C@H](OC(C)=O)[C@@H]1C	5.24	5.4 (≈ 5.73 µM)	7.22	0.057 (≈ 0.0605 µM)	8.13	0.007 (≈ 0.00743 µM)	5.12	7.13 (≈ 7.57 µM)	5.03	8.7 (≈ 9.23 µM)	inactive	Toxic
CO[C@H]1/C=C/O[C@@]2(C)Oc3c(C)c(O)c4c(O)c(c(/C=N/NC(=O)CN5CCN(c6ccc(C(C)C)cc6)CC5)c(O)c4c3C2=O)NC(=O)/C(C)=C\C=C\[C@H](C)[C@H](O)[C@@H](C)[C@@H](O)[C@@H](C)[C@H](OC(C)=O)[C@@H]1C	5.3	4.9 (≈ 4.98 µM)	7.56	0.027 (≈ 0.0274 µM)	8.52	0.003 (≈ 0.00305 µM)	5.48	3.25 (≈ 3.3 µM)	5.04	9 (≈ 9.14 µM)	inactive	Toxic
CO[C@H]1/C=C/O[C@@]2(C)Oc3c(C)c(O)c4c(O)c(c(/C=N/NC(=O)CN5CCN(c6ccc(F)cc6)CC5)c(O)c4c3C2=O)NC(=O)/C(C)=C\C=C\[C@H](C)[C@H](O)[C@@H](C)[C@@H](O)[C@@H](C)[C@H](OC(C)=O)[C@@H]1C	5.3	4.8 (≈ 5 µM)	7.06	0.084 (≈ 0.0875 µM)	8.51	0.005 (≈ 0.00521 µM)	5.22	5.75 (≈ 5.99 µM)	4.81	15 (≈ 15.6 µM)	inactive	Toxic
CO[C@H]1/C=C/O[C@@]2(C)Oc3c(C)c(O)c4c(O)c(c(/C=N/NC(=O)CN5CCN(c6ccc([N+](=O)[O-])cc6)CC5)c(O)c4c3C2=O)NC(=O)/C(C)=C\C=C\[C@H](C)[C@H](O)[C@@H](C)[C@@H](O)[C@@H](C)[C@H](OC(C)=O)[C@@H]1C	4.9	12.3 (≈ 12.5 µM)	7.6	0.025 (≈ 0.0253 µM)	8.3	0.005 (≈ 0.00507 µM)	4.93	11.5 (≈ 11.7 µM)	4.74	18 (≈ 18.2 µM)	inactive	Toxic
COc1ccc(N2CCN(CC(=O)N/N=C/c3c4c(O)c5c(O)c(C)c6c(c5c3O)C(=O)[C@@](C)(O/C=C/[C@H](OC)[C@@H](C)[C@@H](OC(C)=O)[C@H](C)[C@H](O)[C@H](C)[C@@H](O)[C@@H](C)/C=C/C=C(/C)C(=O)N4)O6)CC2)cc1	4.93	11.3 (≈ 11.6 µM)	7.26	0.054 (≈ 0.0555 µM)	8.14	0.007 (≈ 0.0072 µM)	5.27	5.25 (≈ 5.4 µM)	4.81	15 (≈ 15.4 µM)	inactive	Toxic
CO[C@H]1/C=C/O[C@@]2(C)Oc3c(C)c(O)c4c(O)c(c(/C=N/NC(=O)CN5CCN(c6ccc(NC(C)=O)cc6)CC5)c(O)c4c3C2=O)NC(=O)/C(C)=C\C=C\[C@H](C)[C@H](O)[C@@H](C)[C@@H](O)[C@@H](C)[C@H](OC(C)=O)[C@@H]1C	4.92	12 (≈ 12 µM)	7.22	0.06 (≈ 0.0601 µM)	8	0.01 (≈ 0.01 µM)	4.59	31 (≈ 31 µM)	4.74	18 (≈ 18 µM)	inactive	Toxic
